Measured values: PubChem BioAssay AID504383 (The Scripps Research Institute Molecular Screening Center, 2011)
Hit rate of the full screen: of about 2,500 compounds, about 1,200 (48%) were called active. The set was probably picked from earlier hits. The list shows a part of the results. A number with no mark means an inactive call.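 How the source made its calls: active means mean activation above the low control average plus 3 SD, as set in the primary screen (cut at about 12% in these data); inactive means the rest.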

These compounds were tested against Troponin I, cardiac muscle (Homo sapiens) + Troponin T, cardiac muscle (Homo sapiens) + Troponin C, slow skeletal and cardiac muscles (Homo sapiens) (UniProt P19429+P45379+P63316) (assay: calcium sensitizers of cardiac thin filaments – biochemical, IANBD-TnC fluorescence, triplicate, confirmation (AID 504383;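 further: 0% = DMSO at 0.472 mM calcium and 100% = DMSO at 2.9 mM calcium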)). Conditions: IANBD-labeled cardiac RTF, Ca2+ sensitivity fluorescence; at 7.2 µM; hits give high values; scaled from EC20 to saturating calcium; tested at EC20 calcium, 0.472 mM.
Outline: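 System: Labelled thin filament complex | Technique: Filament fluorescence intensity | Benchmarks: Low control EC20 calcium, high control EC100 calcium | Timing: 15 min at 25 °C | Compound dosing: One dose, 7.2 µM nominal | Probe or stimulus: Ca2+ 0.472 mM, EC20 level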

SMILES	activation
COc1ccccc1N1CCN(C(=O)c2cn(-c3ccccc3)nc2-c2cccnc2)CC1	10%
COc1cccc(/C(O)=C/c2nc3ccc(C(=O)NCCc4ccc(Cl)cc4)cc3[nH]c2=O)c1	6.19%
COc1ccccc1NCC(=O)NC(=O)NC1CCCCC1	13.1% (active)
Cn1c(=O)c(NCCc2ccccc2)c2c3c(cccc31)C(=O)c1ccccc1-2	2.98%
Cc1ccc([N+](=O)[O-])c(OCCCN2C(=O)NC(C)(C)C2=O)c1	11%
O=[n+]1c2c(n([O-])c3ccccc31)CCC2	29.4% (active)
CC(C)Oc1ccc(/C(O)=C2/C(=O)C(=O)N(CCN3CCNCC3)C2c2cccc([N+](=O)[O-])c2)cc1 (configuration not stated)	6.36%
Clc1ccccc1/C=N/NC1=Nc2cccc3cccc1c23	5.59%
CCN(CC)c1ccc2cc(C(=O)NCc3ccc(F)cc3)c(=N)oc2c1	54.1% (active)
COc1cc(/C=C(/C#N)C(=O)NCCCc2ccccc2)ccc1OCC(=O)O	11.5%
CCOc1ccc(N2C(=O)CC(SCc3nc4ccccc4[nH]3)C2=O)cc1 (configuration not stated)	16.2% (active)
CC(=O)Nc1cccc(C(=O)/C=C/c2ccc(N(C)C)cc2)c1	15.4% (active)
COc1cc(/C=C2\SC(=Nc3ccccc3)NC2=O)cc(Cl)c1O	3.89%
CCOc1nnc(C)c2c(C)n(-c3cccc(Cl)c3)nc12	5.31%
CCN(CC)CCN1C(=O)c2cccc3cc(N)cc(c23)C1=O	128% (active)
CC(=O)c1nnn(-c2cccc(C#N)c2)c1C	1.86%
Cc1nc(-c2ccc(C#N)cc2)cs1	8.7%
O=C(O)c1ccc(-n2c(/C=C/c3cccc([N+](=O)[O-])c3)nc3ccccc3c2=O)cc1	15.1% (active)
O=S(=O)(c1ccc(F)cc1)N1CCN(CCOc2ccccc2)CC1	956% (active)
Cc1ccc(C(=O)/C=C/c2cn(CC(O)CN3CCOCC3)c3ccccc23)cc1 (configuration not stated)	-2.05%
CN(CC(=O)N1CCN(c2ncccn2)CC1)S(=O)(=O)c1ccc(Cl)cc1	4.61%
CC(C)(C)c1ccc(-c2n[nH]c(=S)n2CC2CCCO2)cc1 (configuration not stated)	101% (active)
CN1CCC/C1=C/C=C1\SC(=S)NC1=O	4.23%
Nc1nc(SCc2cccc(Br)c2)n[nH]1	9.18%

SMILES	activation
O=C(CCSc1ccccc1)N1CCN(C(=O)c2ccco2)CC1	135% (active)
COc1ccc2[nH]c(C)c(CCN(Cc3cccs3)C(=S)Nc3ccc(F)cc3)c2c1	12.4% (active)
COc1cc(/C=N/NC(=O)c2cc(-c3ccccc3Cl)nc3ccccc23)cc(OC)c1O	15.8% (active)
Cc1nc2ccc(Cl)cc2nc(C)/c1=N\O	6.95%
N#CC1=C(N)SC(N)=C(C#N)C1c1cccc(O)c1	6.27%
O=C(O)CCC(=O)Nc1cc(C(F)(F)F)cc(C(F)(F)F)c1	30.5% (active)
Cc1cccn2c(=O)c(/C=C3\SC(=S)N(CC(C)C)C3=O)c(NCCCOC(C)C)nc12	111% (active)
COc1ccc(S(=O)(=O)N(CC(C)C)C2CCS(=O)(=O)C2)cc1OC (configuration not stated)	17.1% (active)
CCOC(=O)C(=O)Nc1nnc(COc2ccccc2)s1	9.76%
S=C(Nc1ccc(N2CCOCC2)cc1)Nc1ccc2nc(-c3ccco3)c(-c3ccco3)nc2c1	43.1% (active)
CS(=O)(=O)N(CC(=O)N/N=C/c1ccco1)c1ccccc1Br	116% (active)
COc1ccc(C2C(C(=O)c3cccs3)=C(O)C(=O)N2c2nnc(C)s2)cc1OC (configuration not stated)	7.86%
O=C(O)CCNc1cc(N2CCN(C(=O)c3ccco3)CC2)c2noc3c2c1C(=O)c1ccccc1-3	3.54%
S=c1[nH]nc(-c2ccc(Cl)cc2)n1-c1ccc2c(c1)OCCO2	136% (active)
O=C(Nc1ccc(Br)cc1)c1ccc(Br)c(S(=O)(=O)Nc2cccnc2)c1	22.2% (active)
Cc1ccc(NC(=O)CN(C)c2ccc(S(=O)(=O)N3CCCC3)cn2)cc1	94.3% (active)
O=C1c2ccccc2C(=O)N1CC1=NCCc2ccccc21	11.2%
O=C(CSc1nncc2ccccc12)Nc1ccc(F)cc1	170% (active)
N#CC1=C(N)Oc2ccc3ccc(O)cc3c2C1c1ccsc1 (configuration not stated)	31.6% (active)
COc1cc(OC)c(C(=O)NC2CCCCCC2)cc1OC	-0.45%
CCCc1cc(=O)oc2c3c(cc(OCC(=O)N[C@@H](CSC)C(=O)O)c12)OC(C)(C)CC3	42% (active)
CCCOc1cc(N(CC)CC)ccc1/C=C(/C#N)c1nc2ccc(C)cc2[nH]1	30.9% (active)
CCC1(O)C(=O)OCc2c1cc1n(c2=O)Cc2cc3cc(O)ccc3nc2-1 (configuration not stated)	16.1% (active)
